Results taken from ChEMBL document CHEMBL4007449, “Novel multi-substituted benzyl acridone derivatives as survivin inhibitors for hepatocellular carcinoma treatment” (Eur J Med Chem, 2017).
Activity calls are given as the source filed them. The calls are words filed in the database; no cut-off is given here.

Experiments:
Homo sapiens = organism: Homo sapiens; experiment: Inhibition of recombinant human topoisomerase-2-mediated decatenation at 10 uM using kinetoplast DNA as substrate after 30 mins agarose gel electrophoresis method relative to control
In short: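 Human Topo II decatenation run by a contract laboratory. Compound or 50% DMSO combined with reaction mix and diluted enzyme, incubated 35 ± 2 °C for 30 min, then stop buffer added. Products separated on 1% agarose, stained 10 min with 2.3 µg/ml ethidium bromide, destained 20 min, bands quantified densitometrically. Doxorubicin at 1 and 10 µM as positive controls, no-compound negative control; run in duplicate.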

Mus musculus [1] = experiment: Toxicity in nude mouse ectopically xenografted with human HepG2 cells assessed as liver weight at 0.33 mg/kg, ip administered once in 2 days measured after 30 days (reference value: 0.069 to 0.434 g); assay type: organism-based; conditions: in vivo, 720 h
In short: (§1)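 HepG2 cells implanted subcutaneously in the flanks of nude mice, randomised into groups of 5: blank, 5-FU (25 mg/kg) and test compound hydrochloride at 0.33 or 3 mg/kg, given i.p. once every 2 days. Tumour volume and body weight recorded every 2 days. Mice euthanised on day 30; tumours, liver and spleen weighed and organ indices calculated; tumour growth inhibition derived.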

Mus musculus [2] = experiment: Toxicity in nude mouse ectopically xenografted with human HepG2 cells assessed as spleen weight index at 3 mg/kg, ip administered once in 2 days measured after 30 days (reference value: 0.002 to 0.0106); assay type: organism-based; conditions: in vivo, 720 h; in short: as §1
Mus musculus [3] = experiment: Toxicity in nude mouse ectopically xenografted with human HepG2 cells assessed as spleen weight index at 0.33 mg/kg, ip administered once in 2 days measured after 30 days (reference value: 0.002 to 0.0106); assay type: organism-based; conditions: in vivo, 720 h; in short: as §1
Mus musculus [4] = experiment: Toxicity in nude mouse ectopically xenografted with human HepG2 cells assessed as spleen weight at 0.33 mg/kg, ip administered once in 2 days measured after 30 days (reference value: 0.071 to 0.248 g); assay type: organism-based; conditions: in vivo, 720 h; in short: as §1
Mus musculus [5] = experiment: Toxicity in nude mouse ectopically xenografted with human HepG2 cells assessed as spleen weight at 3 mg/kg, ip administered once in 2 days measured after 30 days (reference value: 0.071 to 0.248 g); assay type: organism-based; conditions: in vivo, 720 h; in short: as §1
Mus musculus [6] = experiment: Toxicity in nude mouse ectopically xenografted with human HepG2 cells assessed as body weight loss at 0.33 to 3 mg/kg, ip administered once in 2 days measured up to 30 days post dose; assay type: organism-based; conditions: in vivo; in short: as §1
Mus musculus [7] = experiment: Toxicity in nude mouse ectopically xenografted with human HepG2 cells assessed as effect on normal growth at 0.33 to 3 mg/kg, ip administered once in 2 days measured up to 30 days post dose; assay type: organism-based; conditions: in vivo; in short: as §1
Mus musculus [8] = experiment: Toxicity in nude mouse ectopically xenografted with human HepG2 cells assessed as liver weight at 3 mg/kg, ip administered once in 2 days measured after 30 days (reference value: 0.069 to 0.434 g); assay type: organism-based; conditions: in vivo, 720 h; in short: as §1
Mus musculus [9] = experiment: Toxicity in nude mouse ectopically xenografted with human HepG2 cells assessed as liver weight index at 3 mg/kg, ip administered once in 2 days measured after 30 days (reference value: 0.0009 to 0.0187); assay type: organism-based; conditions: in vivo, 720 h; in short: as §1
HepG2 [10] = experiment: Antitumor activity against human HepG2 cells ectopically xenografted in nude mouse assessed as tumor growth inhibition at 3 mg/kg, ip administered once in 2 days measured after 30 days relative to control; assay type: functional; conditions: read-out: TGI; in short: as §1
Mus musculus [11] = experiment: Toxicity in nude mouse ectopically xenografted with human HepG2 cells assessed as effect on normal behavior at 0.33 to 3 mg/kg, ip administered once in 2 days measured up to 30 days post dose; assay type: organism-based; conditions: in vivo; in short: as §1
Mus musculus [12] = experiment: Toxicity in nude mouse ectopically xenografted with human HepG2 cells assessed as liver weight index at 0.33 mg/kg, ip administered once in 2 days measured after 30 days (reference value: 0.0009 to 0.0187); assay type: organism-based; conditions: in vivo, 720 h; in short: as §1
Mus musculus [13] = experiment: Toxicity in ip dosed nude mouse ectopically xenografted with human HepG2 cells assessed as increase in spleen weight administered once in 2 days measured after 30 days; assay type: organism-based; conditions: in vivo, 720 h; in short: as §1
HepG2 [14] = experiment: Antiproliferative activity against human HepG2 cells after 48 hrs by MTT assay; assay type: functional, cell-based; conditions: HepG2, 48 h
In short: (§2)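 Cells grown in DMEM with 10% FBS at 37 °C, 5% CO2; seeded at 6 × 10^3 cells/well, allowed to attach 12 h, then exposed to compound at final 50, 25, 10, 1 and 0.1 µM for 48 h. MTT (5 mg/mL) added for 4 h, formazan dissolved in DMSO, absorbance read at 490 nm; IC50 taken from the resulting curve.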

MCF7 = experiment: Antiproliferative activity against human MCF7 cells after 48 hrs by MTT assay; assay type: functional, cell-based; conditions: MCF7, 48 h; in short: as §2
[15] = biological target: Baculoviral IAP repeat-containing protein 5 (Homo sapiens) (UniProt O15392); experiment: Binding affinity to survivin (unknown origin) up to 1.8 uM after 20 mins by spectrofluorimetric titration method
Sequence of Baculoviral IAP repeat-containing protein 5 (Homo sapiens) (O15392 whole entry): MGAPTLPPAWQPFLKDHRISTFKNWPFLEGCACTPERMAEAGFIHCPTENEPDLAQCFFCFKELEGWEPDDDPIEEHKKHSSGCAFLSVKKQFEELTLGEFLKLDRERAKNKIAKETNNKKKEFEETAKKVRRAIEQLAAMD

Compound: COc1cccc2c1C(=O)c1c(O)c3c(c(O)c1C2=O)C[C@@](O)(C(=O)CO)C[C@@H]3O[C@H]1C[C@H](N)[C@H](O)[C@H](C)O1
- inhibition (Homo sapiens): 74.4%

Compound: COc1ccc(CNc2ccc(C(=O)NCCCN(C)C)c3[nH]c4c([N+](=O)[O-])cccc4c(=O)c23)cc1.Cl
- Activity (Mus musculus [1]): 0.04 to 0.441 g
- Activity index (Mus musculus [2]): 0.0042 to 0.0162
- Activity index (Mus musculus [3]): 0.0016 to 0.0113
- Activity (Mus musculus [4]): 0.044 to 0.231 g
- Activity (Mus musculus [5]): 0.084 to 0.344 g
- Activity (Mus musculus [6]): Non-Toxic
- Activity (Mus musculus [7]): Non-Toxic
- Activity (Mus musculus [8]): 0.032 to 0.421 g
- Activity index (Mus musculus [9]): 0.0025 to 0.0198
- inhibition in vivo at 3 mg/kg (HepG2 [10]): 54%
- Activity (Mus musculus [11]): Non-Toxic
- Activity index (Mus musculus [12]): 0.0016 to 0.0217
- Activity (Mus musculus [13]): Dose-dependent effect

Compound: COCCN1C(C)=[N+](Cc2cnccn2)C2Cc3ccccc3CC21 (configuration not stated)
- IC50 (HepG2 [14]): 15.3 µM
- IC50 (MCF7): 4.13 µM
- Activity [15]: inactive
